Converted amounts (≈) assume the structure as drawn.
How the values were obtained:
Format in all cases: functional
Staphylococcus aureus [1] = experiment: Antibacterial activity against multidrug-resistant Staphylococcus aureus isolate 1402 by broth microdilution assay
Outline: (§1)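 Broth microdilution MIC per CLSI guidelines against clinical MRSA isolates, for β-lactams and test compound alone and in combination. Compounds were dissolved in DMSO. Growth was read by eye, in duplicate. FIC index = FIC(compound) + FIC(drug); synergy defined as FIC index ≤0.5.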

Staphylococcus aureus [2] = experiment: Antibacterial activity against multidrug-resistant Staphylococcus aureus isolate 256 by broth microdilution assay; outline: as §1
Staphylococcus aureus [3] = experiment: Synergistic antibacterial activity against multidrug-resistant Staphylococcus aureus isolate 417 assessed as fractional Inhibitory concentration index in presence of cefuroxime by broth microdilution assay
Staphylococcus aureus [4] = experiment: Antibacterial activity against multidrug-resistant Staphylococcus aureus isolate 2224 by broth microdilution assay; outline: as §1
Staphylococcus aureus [5] = experiment: Synergistic antibacterial activity against multidrug-resistant Staphylococcus aureus isolate 1717 assessed as fractional Inhibitory concentration index in presence of amoxicillin by broth microdilution assay
Outline: (§2)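 CLSI broth microdilution run on clinical MRSA isolates with each β-lactam alone, the test agent alone, and the two combined; agents dissolved in DMSO. Growth inhibition was read by eye. FIC index = FIC(compound) + FIC(β-lactam), where each FIC is the MIC in combination divided by the MIC alone. An index ≤0.5 was taken as synergy.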

Staphylococcus aureus [6] = experiment: Synergistic antibacterial activity against multidrug-resistant Staphylococcus aureus isolate 774 in presence of cefuroxime by broth microdilution assay
Staphylococcus aureus [7] = experiment: Synergistic antibacterial activity against multidrug-resistant Staphylococcus aureus isolate 1402 assessed as fractional Inhibitory concentration index in presence of meropenem by broth microdilution assay; outline: as §2
Staphylococcus aureus [8] = experiment: Synergistic antibacterial activity against multidrug-resistant Staphylococcus aureus isolate 231 in presence of meropenem by broth microdilution assay
Outline: (§3)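 Clinical MRSA isolate panel; compound and β-lactam tested alone and in combination by CLSI broth microdilution, compounds dissolved in DMSO, growth inhibition scored by eye, run in duplicate. FIC index = FIC(compound) + FIC(drug), each the MIC in combination divided by the MIC alone; an index ≤ 0.5 was called synergy.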

Staphylococcus aureus [9] = experiment: Synergistic antibacterial activity against multidrug-resistant Staphylococcus aureus isolate 2224 in presence of cloxacillin by broth microdilution assay; outline: as §3
Staphylococcus aureus [10] = experiment: Synergistic antibacterial activity against multidrug-resistant Staphylococcus aureus isolate 1344 in presence of cloxacillin by broth microdilution assay; outline: as §3
Staphylococcus aureus [11] = experiment: Synergistic antibacterial activity against multidrug-resistant Staphylococcus aureus isolate 2895 assessed as fractional Inhibitory concentration index in presence of amoxicillin by broth microdilution assay
Staphylococcus aureus [12] = experiment: Antibacterial activity against multidrug-resistant Staphylococcus aureus isolate 2901 by broth microdilution assay; outline: as §1
Staphylococcus aureus [13] = experiment: Synergistic antibacterial activity against multidrug-resistant Staphylococcus aureus isolate 417 in presence of amoxicillin by broth microdilution assay
Staphylococcus aureus [14] = experiment: Synergistic antibacterial activity against multidrug-resistant Staphylococcus aureus isolate 1749 in presence of meropenem by broth microdilution assay; outline: as §3
Staphylococcus aureus [15] = experiment: Synergistic antibacterial activity against multidrug-resistant Staphylococcus aureus isolate 1749 assessed as fractional Inhibitory concentration index in presence of cloxacillin by broth microdilution assay; outline: as §2
Staphylococcus aureus [16] = experiment: Synergistic antibacterial activity against multidrug-resistant Staphylococcus aureus isolate 1402 in presence of meropenem by broth microdilution assay; outline: as §3
Staphylococcus aureus [17] = experiment: Synergistic antibacterial activity against multidrug-resistant Staphylococcus aureus isolate 1402 in presence of amoxicillin by broth microdilution assay; outline: as §3
Staphylococcus aureus [18] = experiment: Synergistic antibacterial activity against multidrug-resistant Staphylococcus aureus isolate 3332 assessed as fractional Inhibitory concentration index in presence of meropenem by broth microdilution assay
Staphylococcus aureus [19] = experiment: Synergistic antibacterial activity against multidrug-resistant Staphylococcus aureus isolate 1749 in presence of cefuroxime by broth microdilution assay; outline: as §3
Staphylococcus aureus [20] = experiment: Synergistic antibacterial activity against multidrug-resistant Staphylococcus aureus isolate 200 assessed as fractional Inhibitory concentration index in presence of cefuroxime by broth microdilution assay; outline: as §2

With CCCCCCCCCNc1ccc(F)c(C(N)=O)c1F the MIC (Staphylococcus aureus [1]) was 4 µg/mL (≈ 13.4 µM), the MIC (Staphylococcus aureus [2]) was 1020 µg/mL (≈ 3430 µM) and the “fractional inhibitory concentration index (FICI)” value (Staphylococcus aureus [3]) was 0.1. For the same compound, the MIC (Staphylococcus aureus [4]) was 1020 µg/mL (≈ 3430 µM), the “fractional inhibitory concentration index (FICI)” value (Staphylococcus aureus [5]) was 1.1 and the MIC (Staphylococcus aureus [6]) was 2 µg/mL. The “fractional inhibitory concentration index (FICI)” value (Staphylococcus aureus [7]) was 5, the MIC (Staphylococcus aureus [8]) was 4 µg/mL and the MIC (Staphylococcus aureus [9]) was 2 µg/mL. The MIC (Staphylococcus aureus [10]) was 1 µg/mL, the “fractional inhibitory concentration index (FICI)” value (Staphylococcus aureus [11]) was 1.1 and the MIC (Staphylococcus aureus [12]) was 512 µg/mL (≈ 1720 µM). For the same compound, the MIC (Staphylococcus aureus [13]) was 8 µg/mL, the MIC (Staphylococcus aureus [14]) was 4 µg/mL and the “fractional inhibitory concentration index (FICI)” value (Staphylococcus aureus [15]) was 1.3. The MIC (Staphylococcus aureus [16]) was 4 µg/mL, the MIC (Staphylococcus aureus [17]) was 4 µg/mL and the “fractional inhibitory concentration index (FICI)” value (Staphylococcus aureus [18]) was 2.3. The MIC (Staphylococcus aureus [19]) was 2 µg/mL and the “fractional inhibitory concentration index (FICI)” value (Staphylococcus aureus [20]) was 1.

— ChEMBL document CHEMBL4330069, “Boosting the efficacy of anti-MRSA β-lactam antibiotics via an easily accessible, non-cytotoxic and orally bioavailable FtsZ inhibitor” (Eur J Med Chem, 2019)
